Screening data deposited in PubChem BioAssay by several laboratories.
MT1-MMP act inh = blockers of MT1-MMP proenzyme processing, primary screen, HT1080 RFP-PRO-GFP cells, GFP/RFP fluorescence. Matrix metalloproteinase-14 (Homo sapiens), P50281. GFP/RFP ratio fluorescence, overnight; percent of plate control window, DMSO zero. GFP/RFP ratio change, % at 20 µM. actives 0.061% (n = 360,000). AID 651647, 2012;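 active = GFP/RFP ratio change of at least 30% with cell ATP level not reduced by more than half and red fluorescence within 50% of control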
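Material: RFP-PRO-GFP reporter HT1080 cells. Dosing: single-point 20 µM compound, 1% DMSO. Controls: DMSO and RFP-L50D-GFP cell wells. Timing: cells overnight before dosing, compound overnight, 37 °C, 5% CO2. Measure: GFP/RFP fluorescence ratio.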
ADAM10 inh = human ADAM10 inhibitors, primary screen, biochemical, QFRET, HTS. inhibition, % at 7 µM. AID 720582, 2013. actives 0.62% (n = 370,000). recombinant ADAM10, EDANS/DABCYL FRET peptide cleavage, 3 h. Disintegrin and metalloproteinase domain-containing protein 10 (Homo sapiens), O14672;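 active = inhibition above a per-campaign cutoff equal to the mean of compounds falling between control-based bounds plus 3 SD, cut at about 20% in these data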;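 note: 0% = DMSO wells while the 100% control is not disclosed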
Target sequence (O14672 214-748 limits assumed): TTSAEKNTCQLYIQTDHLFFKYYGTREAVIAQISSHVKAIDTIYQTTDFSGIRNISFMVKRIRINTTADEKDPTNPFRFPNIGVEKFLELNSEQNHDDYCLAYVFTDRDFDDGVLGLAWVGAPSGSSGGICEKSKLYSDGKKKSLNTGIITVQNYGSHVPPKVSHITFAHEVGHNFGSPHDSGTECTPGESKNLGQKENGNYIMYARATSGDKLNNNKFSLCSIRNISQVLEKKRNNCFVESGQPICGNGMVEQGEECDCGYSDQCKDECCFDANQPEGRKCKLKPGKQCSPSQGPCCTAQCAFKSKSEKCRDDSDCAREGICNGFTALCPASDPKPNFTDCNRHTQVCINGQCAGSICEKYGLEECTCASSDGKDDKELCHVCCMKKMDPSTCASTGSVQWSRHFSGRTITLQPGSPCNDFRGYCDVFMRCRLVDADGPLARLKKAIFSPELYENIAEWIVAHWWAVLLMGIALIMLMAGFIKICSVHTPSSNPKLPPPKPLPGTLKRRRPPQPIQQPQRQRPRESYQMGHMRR
MPTP block = mitochondrial permeability transition pore inhibitors, primary screen, biochemical, isolated mouse mitochondria, absorbance | Ca2+ swelling absorbance, 30 min | inhibition, % at 10 µM | actives 1.4% (n = 360,000) | AID 602449, 2012;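 active = inhibition of 50% or more, scaled per plate between neutral and stimulator controls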;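 note: 0% = DMSO wells given calcium and 100% = 1 mM EGTA wells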
SKN-1 inh = suppressors of acrylamide-induced Pgst-4::GFP reporter in worms, primary screen, SKN-1 inhibitor project, whole organism, uHTS, GFP/RFP fluorescence ratio, strain VP596; C. elegans VP596 Pgst-4::GFP/RFP ratio, 24 h; inhibition, % at 21.8 µM; actives 0.49% (n = 360,000); AID 624304, 2012;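 active = interference check ratio from 0.5 to 1.5 plus GFP to RFP signal ratio inhibition reaching or exceeding a fixed threshold, cut at about 30% in these data, passing the limit was not always enough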
GRIN3A LBD mod = binders of NR3A ligand-binding domain, primary screen, biophysical, differential scanning fluorimetry, uHTS; NR3A LBD differential scanning fluorimetry, Tm shift; 0% = protein alone, 100% = glycine-bound protein; actives 2.5% (n = 340,000); Tm shift relative to glycine control, % at 25 µM;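 active = melting temperature shift of at least 10% of the positive control shift, at one fixed dose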
ADAM17 inh = ADAM17 inhibitors, primary screen, biochemical, QFRET; Disintegrin and metalloproteinase domain-containing protein 17 (Homo sapiens), P78536; recombinant ADAM17, EDANS/DABCYL FRET peptide cleavage; inhibition, % at 6.95 µM; actives 0.83% (n = 370,000); AID 720648, 2013;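 active = inhibition above the mean of compounds lying between control limits plus 3 SD, set per campaign, cut at about 8.5% in these data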;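 note: 0% = DMSO-only wells as the low control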
The depositor's hits bear a star; x = no result given. In the library only some 4.7% were active in any assay of this set; here they are far more common.

SMILES	MT1-MMP act inh	ADAM10 inh	MPTP block	SKN-1 inh	GRIN3A LBD mod	ADAM17 inh
Clc1cccc(N/N=C/c2ccncc2)c1	2	-1	5	-11	20*	0
Cc1nc(CCNC(=O)c2ccccc2)cs1	6	2	3	0	7	-3
O=C(COc1ccc(S(=O)(=O)NC2CCCCC2)cc1Cl)NCc1cccnc1	1	9	-1	-12	2	2
Cc1cccc(N(Cc2ccccc2)C(=O)c2ccc(CS(C)(=O)=O)cc2)c1	-3	5	-1	1	14*	1
CC(C)(C)c1ccc(C(=O)NC(=S)Nc2sc3c(c2C#N)CCC3)cc1	5	-7	35	4	10	-4
CCOC(=O)c1sc(=S)n(CC)c1NC(=O)C1CC1	0	4	0	-41	0	-2
CCOC(=O)c1c(-c2ccc(C)cc2)csc1NC(=O)C1CCCO1 (stereo not drawn)	3	3	4	-3	10*	-1
O=C(NC(NC(=S)Nc1ccccc1C(=O)O)C(Cl)(Cl)Cl)c1cccc([N+](=O)[O-])c1 (stereo not drawn)	2	-40	6	-4	16*	-9
O=C(Nc1ccc(Cl)cc1)c1ccc(S(=O)(=O)N2CCOCC2)cc1	5	2	0	23	15*	0
COc1ccccc1OCC(=O)Nc1ccccc1C(=O)NCc1cccnc1	3	1	-1	-8	1	0
Nc1nccnc1C(=O)N/N=C/c1ccco1	-2	-53	2	-5	0	-35
O=C(N/N=C/c1ccco1)C1CC1c1ccccc1 (stereo not drawn)	4	4	0	3	-1	3
Cc1c(C)n2c(SCC(=O)N3CCC(C)CC3)nnc2[nH]c1=O	0	-3	-1	27	-1	-3
CC(C)(C)OC(=O)CNC(=O)c1[nH]cnc1C(=O)N[C@@H](Cc1ccccc1)C(=O)OC(C)(C)C	-2	9	0	-3	-14	8
O=C(/C=C/c1ccc(Cl)cc1Cl)NC(=S)Nc1ccccn1	-12	-3	1	38*	7	-2
COC(=O)c1c(NC(=O)COC(=O)c2ccc(NC(=O)CC#N)cc2)sc2c1CCCCC2	-5	-10	7	19	19*	-7
O=C(N/N=C/c1cccc([N+](=O)[O-])c1)c1ccc(COc2ccccc2-c2ccccc2)cc1	-1	1	9	2	16*	-2
CCn1c(C(C)NC(=O)c2cccc(C)c2)nc2ccccc21 (stereo not drawn)	-2	2	0	11	-1	-1
C=CCNc1nc(-c2ccc([N+](=O)[O-])cc2)cs1	9	16	-1	51*	-10	4
Cc1ccc(N=C2NC(=O)/C(=C/c3cn(C)c4ccccc34)S2)cc1C	-117	5	6	28	32*	-5
COP(=O)(OC)C(Nc1ccc(C)cc1)c1ccc([N+](=O)[O-])cc1 (stereo not drawn)	2	-3	0	9	15*	0
CCS(=O)(=O)N1CCN(c2ccc(C(=O)NC3C4CC5CC(C4)CC3C5)cc2[N+](=O)[O-])CC1 (stereo not drawn)	-2	-10	2	-3	-5	-2
Cc1cc(Br)ccc1S(=O)(=O)NCc1ccccc1	4	-7	1	-2	0	0
CCc1ccc(-c2cc(C)no2)cc1S(=O)(=O)Nc1cc(C)on1	-4	1	1	25	31*	1
CC(=O)Nc1ccc(Nc2cc(C(C)C)nc3c(-c4ccccc4)c(C)nn23)cc1	-5	-73	2	0	17*	-42
SMILES	MT1-MMP act inh	ADAM10 inh	MPTP block	SKN-1 inh	GRIN3A LBD mod	ADAM17 inh
Cc1cc(C)cc(OCC(=O)OCC(=O)NCc2cccs2)c1	4	5	0	3	16*	-4
Cc1cc2cc(CNC(=O)C3CC3)ccc2n1C	24	-23	3	40*	0	-11
C=CC[C@H](CC(=O)N(CCO)Cc1ccccc1)C(=O)NC[C@H](OC(=O)[C@@H](CC=C)CC(=O)OC(C)(C)C)c1ccccc1	-13	12	0	-1	-3	3
COCCN1C(=O)N(c2cccc(OC)c2)C(=O)C1CC(=O)Nc1ccc(OC)cc1 (stereo not drawn)	0	10	0	21	-1	-1
CC(C)(C)OC(=O)N1CCCC(C(=O)Nc2cccc(C(=O)NCCc3ccccc3)c2)C1 (stereo not drawn)	8	4	0	-3	-1	-2
COc1cc2nc(NC(=O)c3ccco3)sc(=O)c2cc1OC	4	-3	4	6	15*	-3
CCn1c(SCC(=O)N2CCCC2)nc2c(c1=O)SCC2	-1	7	-1	10	-1	4
Cc1ccc(NC(=O)COc2nsnc2N2CCOCC2)cc1Cl	-6	2	-1	-7	-8	1
Cc1cc(N2CCN(C(=O)Oc3ccc(C(F)(F)F)cc3)CC2)c2ccccc2n1	x	5	x	x	x	-1
Cc1ccc(S(=O)(=O)NCCC(=O)Nc2ccc(C)cc2C(=O)c2ccccc2)cc1	1	0	20	12	-1	-4
CC(C)(C)c1nc(N)nc(=O)[nH]1	-1	-10	2	5	1	-3
O=C(NC(=S)Nc1ccccc1O)c1ccc(-c2ccc(Cl)cc2)o1	12	2	5	-20	29*	0
CC(Oc1ccc(Cl)cc1)C(=O)Nc1cccc(S(=O)(=O)N2CCCC2)c1 (stereo not drawn)	0	-4	-2	-13	x	2
Cc1ccc(C)c(C2=CSC3=NS(=O)(=O)CCN23)c1	3	-6	-1	10	1	-3
